Test results: ChEMBL document CHEMBL1134563, “Synthesis, mechanism of action, and antiviral activity of a new series of covalent mechanism-based inhibitors of S-adenosyl-L-homocysteine hydrolase” (J Med Chem, 2001)
pEC50, pKi: −log10 of the molar value. In brackets after ≈: the same amount, converted by molar mass.

How the values were obtained:
E6SM [1] = experiment: Effective concentration required to inhibit Herpes simplex virus-1 (HSV-1) induced cytopathicity by 50% in E6SM cell lines; format: functional, cell-based; settings: Homo sapiens
E6SM [2] = experiment: Effective concentration required to inhibit Herpes simplex virus-2 (HSV-2) induced cytopathicity by 50% in E6SM cell lines; format: functional, cell-based; settings: Homo sapiens
E6SM [3] = experiment: Effective concentration required to inhibit Vaccinia virus-induced cytopathicity by 50% in E6SM cell lines; format: functional, cell-based; settings: Homo sapiens
E6SM [4] = experiment: Minimum inhibitory concentration required to elicit microscopically visible cell morphology in E6SM cell lines; format: functional; settings: Homo sapiens
HeLa [5] = experiment: Effective concentration required to inhibit vesicular stomatitis virus (VSV)-induced cytopathicity by 50% in HeLa cell lines; format: functional, cell-based; settings: Homo sapiens
HEL [6] = experiment: Minimum inhibitory concentration required to elicit microscopically visible cell morphology in HEL cell lines; format: functional; settings: Homo sapiens
HEL [7] = experiment: Effective concentration required to inhibit cytomegalo virus-induced cytopathicity by 50% in AD-169 strain HEL cell lines; format: functional, cell-based; settings: Homo sapiens
HEL [8] = experiment: Effective concentration required to inhibit cytomegalo virus-induced cytopathicity by 50% in Davis-169 strain HEL cell lines; format: functional, cell-based; settings: Homo sapiens
[9] = half life of enzyme inactivation at 15 uM; format: functional
In short: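 Recombinant human placental AdoHcy hydrolase was preincubated with inhibitor (5-40 µM range) in assay buffer at 37 °C. Residual activity was read at set times in the synthetic direction: [8-14C]-AdoHcy formation from 10 µM [8-14C]-Ado plus 5 mM D,L-Hcy, in 20 mM K phosphate pH 7.5, 1 mg/mL BSA, 1 mM EDTA, for 10 min at 37 °C. HCl stopped the reaction, and products were separated on Cellex P.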

E6SM [10] = experiment: Effective concentration required to inhibit Herpes simplex virus-1(HSV-1) / […] kinase deficient (TK-)B2006 / VMW1837 induced cytopathicity by 50% in E6SM cell lines; format: functional, cell-based; settings: Homo sapiens
E6SM [11] = experiment: Effective concentration required to inhibit vesicular stomatitis virus(VSV) -induced cytopathicity by 50% in E6SM cell lines; format: functional, cell-based; settings: Homo sapiens
HeLa [12] = experiment: Effective concentration required to inhibit Coxsackie virus B4-induced cytopathicity by 50% in HeLa cell lines; format: functional, cell-based; settings: Homo sapiens
HeLa [13] = experiment: Effective concentration required to inhibit respiratory synaptial(RSV) virus-induced cytopathicity by 50% in HeLa cell lines; format: functional, cell-based; settings: Homo sapiens
HeLa [14] = experiment: Minimum inhibitory concentration required to elicit microscopically visible cell morphology in HeLa cell lines; format: functional; settings: Homo sapiens
HEL [15] = experiment: Effective concentration required to inhibit thymidine kinase (TK+) Varicella-Zoster virus-induced cytopathicity by 50% in OKA strain HEL cell lines; format: functional, cell-based; settings: Homo sapiens
HEL [16] = experiment: Effective concentration required to inhibit thymidine kinase (TK+) Varicella-Zoster virus-induced cytopathicity by 50% in YS strain HEL cell lines; format: functional, cell-based; settings: Homo sapiens
HEL [17] = experiment: Effective concentration required to inhibit Thymidine kinase deficient (TK-) Varicella-Zoster virus-induced cytopathicity by 50% in 07/01 strain HEL cell lines; format: functional, cell-based; settings: Homo sapiens
HEL [18] = experiment: Effective concentration required to inhibit Thymidine kinase deficient (TK-) Varicella-Zoster virus-induced cytopathicity by 50% in YS/R strain HEL cell lines; format: functional, cell-based; settings: Homo sapiens
Adenosylhomocysteinase [19] = molecular target: T1, Adenosylhomocysteinase (Homo sapiens, UniProt P23526); experiment: Inhibition of purified recombinant human placental S-adenosyl-homocysteine hydrolase
In short: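 Enzyme preincubated at 37 °C in assay buffer with inactivator (5-40 µM). Residual activity was read over time in the synthetic direction from the formation of [8-14C]-AdoHcy, using 10 µM [8-14C]-Ado, 5 mM D,L-Hcy, 20 mM potassium phosphate pH 7.5, 1 mg/mL BSA and 1 mM EDTA, 10 min at 37 °C. Reaction stopped with HCl; Ado/AdoHcy separated on Cellex P.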
Target sequence in this assay (P23526 whole entry): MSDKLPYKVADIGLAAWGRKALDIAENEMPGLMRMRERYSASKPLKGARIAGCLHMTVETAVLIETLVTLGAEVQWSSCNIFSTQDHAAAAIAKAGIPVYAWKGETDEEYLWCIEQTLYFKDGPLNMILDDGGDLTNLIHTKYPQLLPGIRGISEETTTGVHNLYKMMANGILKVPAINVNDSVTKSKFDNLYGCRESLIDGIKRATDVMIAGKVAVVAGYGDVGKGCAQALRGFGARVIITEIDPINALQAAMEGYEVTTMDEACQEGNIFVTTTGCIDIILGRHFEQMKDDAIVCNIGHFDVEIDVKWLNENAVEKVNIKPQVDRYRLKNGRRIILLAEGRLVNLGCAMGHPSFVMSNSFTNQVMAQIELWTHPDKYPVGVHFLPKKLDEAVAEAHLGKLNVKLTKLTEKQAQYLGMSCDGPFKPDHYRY

Vero [20] = experiment: Effective concentration required to inhibit Junin virus-induced cytopathicity by 50% in Vero cell lines; format: functional, cell-based; settings: Chlorocebus sabaeus
Vero [21] = experiment: Effective concentration required to inhibit PuntaToro virus-induced cytopathicity by 50% in Vero cell lines; format: functional, cell-based; settings: Chlorocebus sabaeus
Vero [22] = experiment: Effective concentration required to inhibit Sindbis virus-induced cytopathicity by 50% in Vero cell lines; format: functional, cell-based; settings: Chlorocebus sabaeus
Vero [23] = experiment: Effective concentration required to inhibit Tacaribe virus-induced cytopathicity by 50% Vero cell lines; format: functional, cell-based; settings: Chlorocebus sabaeus
Vero [24] = experiment: Effective concentration required to inhibit parainfluenza-3 virus-induced cytopathicity by 50% in Vero cell lines; format: functional, cell-based; settings: Chlorocebus sabaeus
Vero [25] = experiment: Effective concentration required to inhibit reovirus-induced cytopathicity by 50% in Vero cell lines; format: functional, cell-based; settings: Chlorocebus sabaeus
Vero [26] = experiment: Effective concentration required to inhibit respiratory synaptial (RSV) virus-induced cytopathicity by 50% in Vero cell lines; format: functional, cell-based; settings: Chlorocebus sabaeus
Adenosylhomocysteinase [27] = molecular target: T1, Adenosylhomocysteinase
Target sequence in this assay (P23526 2-432 limits assumed): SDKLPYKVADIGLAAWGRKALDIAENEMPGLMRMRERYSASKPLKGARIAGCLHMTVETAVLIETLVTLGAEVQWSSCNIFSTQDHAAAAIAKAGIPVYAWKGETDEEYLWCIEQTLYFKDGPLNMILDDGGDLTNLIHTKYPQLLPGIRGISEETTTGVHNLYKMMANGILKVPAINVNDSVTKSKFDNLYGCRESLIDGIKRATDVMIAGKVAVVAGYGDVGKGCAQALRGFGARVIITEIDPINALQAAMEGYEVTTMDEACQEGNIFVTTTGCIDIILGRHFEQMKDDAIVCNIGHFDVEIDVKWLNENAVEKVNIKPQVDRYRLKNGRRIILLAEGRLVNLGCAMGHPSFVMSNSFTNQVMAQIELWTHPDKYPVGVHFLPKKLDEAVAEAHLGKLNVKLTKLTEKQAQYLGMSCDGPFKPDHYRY

Adenosylhomocysteinase [28] = molecular target: T1, Adenosylhomocysteinase; remark: listed apart in the source
Target sequence in this assay (P23526 2-432 limits assumed): as above

Adenosylhomocysteinase [29] = molecular target: T1, Adenosylhomocysteinase; remark: listed apart in the source
Target sequence in this assay (P23526 2-432 limits assumed): as above

Vero [30] = experiment: Minimum inhibitory concentration required to elicit microscopically visible cell morphology in Vero cell lines; format: functional; settings: Chlorocebus sabaeus
Vero [31] = experiment: Effective concentration required to inhibit Punta Toro virus-induced cytopathicity by 50% in Vero cell lines; format: functional, cell-based; settings: Chlorocebus sabaeus
HeLa [32] = experiment: Effective concentration required to inhibit respiratory synaptial (RSV) virus-induced cytopathicity by 50% in HeLa cell lines; format: functional, cell-based; settings: Homo sapiens
HEL [33] = experiment: Effective concentration required to inhibit cytomegalo virus(CMV) -induced cytopathicity by 50% in AD-169 strain HEL cell lines; format: functional, cell-based; settings: Homo sapiens

| SMILES | pEC50 (E6SM [1]) | pEC50 (E6SM [2]) | pEC50 (E6SM [3]) | MIC (E6SM [4]) | pEC50 (HeLa [5]) | MIC (HEL [6]) | pEC50 (HEL [8]) | pEC50 (E6SM [10]) | pEC50 (E6SM [11]) | pEC50 (HeLa [12]) | pEC50 (HeLa [13]) | MIC (HeLa [14]) | pEC50 (HEL [15]) | pEC50 (HEL [16]) | pEC50 (HEL [17]) | pEC50 (HEL [18]) | pEC50 (Vero [21]) | pEC50 (Vero [24]) | pEC50 (Vero [25]) | pEC50 (Vero [26]) | also measured |
| --- | --- | --- | --- | --- | --- | --- | --- | --- | --- | --- | --- | --- | --- | --- | --- | --- | --- | --- | --- | --- | --- |
| Nc1nc2c(ncn2COC(CO)CO)c(=O)[nH]1 [GANCICLOVIR] | 8.92 | 8.92 | < 4.00 | > 1600 µM | < 4.00 | > 150 µM | 4.93 |  |  |  |  |  |  |  |  |  |  |  |  |  | pEC50 (HEL [7]): 5.11 |
| C=C=CSC[C@H]1OC(n2cnc3c(N)ncnc32)[C@H](O)[C@@H]1O (stereo partly drawn) | 3.60 | < 3.60 | 5.72 | 1240 µM (≈ 398 µg/mL) | < 3.60 | > 200 µM | < 3.70 | 3.82 | < 3.60 | < 3.22 | < 3.60 | 1240 µM (≈ 398 µg/mL) | < 3.70 | < 3.70 | 4.06 | < 3.70 | < 3.21 | < 3.21 | < 3.42 | < 3.60 | T1/2 [9]: 7 min; pEC50 (HEL [7]): < 3.70; pKi (Adenosylhomocysteinase [19]): 4.80; pEC50 (Vero [20]): < 3.70; pEC50 (Vero [22]): < 3.70; pEC50 (Vero [23]): < 3.70; K inact (Adenosylhomocysteinase [27]): 0.12 min⁻¹; NAD+ content (Adenosylhomocysteinase [28]): 0.7; NADH content (Adenosylhomocysteinase [29]): 0.3 |
| Nc1ncnc2c1ncn2C[C@H](O)CO [(S)-DHPA] |  |  |  |  | 3.64 |  |  |  |  | 3.64 |  | > 2000 µM |  |  |  |  |  | 3.64 | 4.35 | < 2.70 | MIC (Vero [30]): > 2000 µM; pEC50 (Vero [31]): < 2.70; pEC50 (HeLa [32]): 2.70 |
| Nc1nc2c(ncn2COCCO)c(=O)[nH]1 [ACYCLOVIR] |  |  |  |  |  | > 150 µM |  |  |  |  |  |  | 5.34 | 5.39 | 4.39 | 4.20 |  |  |  |  |  |
| CC#CSC[C@H]1OC(n2cnc3c(N)ncnc32)[C@H](O)[C@@H]1O (stereo partly drawn) | 3.60 | 3.21 | 4.31 | 1240 µM (≈ 398 µg/mL) | < 2.91 | > 200 µM | < 3.70 | < 3.60 | < 3.60 | < 3.92 | < 3.60 | > 1240 µM | < 3.70 | < 3.70 | 3.70 | 3.70 | < 3.92 | < 3.92 | < 3.92 | < 2.91 | T1/2 [9]: 7 min; pEC50 (HEL [7]): < 3.70; pKi (Adenosylhomocysteinase [19]): 4.80; pEC50 (Vero [20]): < 3.70; pEC50 (Vero [22]): < 4.40; pEC50 (Vero [23]): < 3.70; K inact (Adenosylhomocysteinase [27]): 0.062 min⁻¹; NAD+ content (Adenosylhomocysteinase [28]): 0.68; NADH content (Adenosylhomocysteinase [29]): 0.32 |
| NC(=O)c1ncn([C@@H]2O[C@H](CO)[C@@H](O)[C@H]2O)n1 [RIBAVIRIN] | 3.49 | 3.49 | 4.19 | > 1600 µM | 3.00 |  |  | 8.30 | 4.40 | < 3.49 | 5.82 | > 1600 µM |  |  |  |  | 4.40 | 3.71 | 4.40 | < 2.80 |  |
| C#CCSC[C@H]1OC(n2cnc3c(N)ncnc32)[C@H](O)[C@@H]1O (stereo partly drawn) | < 3.60 | < 3.60 | < 3.60 | 1240 µM (≈ 398 µg/mL) | < 3.60 | > 200 µM | < 3.70 | < 3.60 | < 3.60 | < 3.92 | < 3.60 | 1240 µM (≈ 398 µg/mL) | < 3.70 | < 3.70 | 3.81 | 3.90 | < 3.92 | < 3.92 | < 3.92 | < 3.60 | T1/2 [9]: 19 min; pEC50 (HEL [33]): < 3.70; pKi (Adenosylhomocysteinase [19]): 4.35; pEC50 (Vero [20]): < 3.70; pEC50 (Vero [22]): < 4.40; pEC50 (Vero [23]): < 3.70; K inact (Adenosylhomocysteinase [27]): 0.0074 min⁻¹; NAD+ content (Adenosylhomocysteinase [28]): 0; NADH content (Adenosylhomocysteinase [29]): 1 |
